Most compounds without a hit are left out; they make up all but 2.1% or so of the library.
Mot1-301 SUMO = SUMOylation pathway inhibition by Mot1-301 growth rescue. S. cerevisiae Mot1-301 growth rescue, ATP luminescence, 38.5C; percent above DMSO median, 100 means doubled. growth rescue, % at 18.8 µM. 1% of 320,000 active. AID 2716;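 active = every valid replicate shows activation above 250% relative to neutral control wells; inactive = the rest, any valid replicate at or below 250%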;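 also: OY570 slx delta 5 strain wells were the positive control but not used for scaling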
RTF Ca sens inh = cardiac RTF calcium desensitization; IANBD-labeled cardiac RTF, Ca2+ fluorescence; inhibition, % at 7.15 µM; 0.12% of 340,000 active;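 active = inhibition above the mean inhibition of all tested compounds plus 3 SD, cut at about 17% in these data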;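 also: assay run at fixed EC70 calcium of 1.6 mM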
ARNT TACC3 PPI = disruptors of human ARNT/TACC3 interaction | AlphaScreen His-ARNT PAS-B/GST-TACC3 binding, luminescence; TACC3 fragment carries E629A point mutation | inhibition, % at 9.99 µM | 0.66% of 390,000 active | AID 623870;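 active = mean inhibition of replicates at least 50% and at least half of replicates each reaching 50%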;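 also: 0% = complete ARNT plus TACC3 wells and 100% = ARNT alone without TACC3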
cardiac RTF act = cardiac RTF calcium sensitization; P19429+P45379; IANBD-labeled TnC RTF fluorescence at EC20 calcium; 0% EC20 calcium, 100% full calcium; activation, % at 7.2 µM; 0.24% of 340,000 active;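 active = activation above the mean over all tested compounds plus 3 SD, cut at about 30% in these data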;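 also: rise in fluorescence read as greater calcium sensitivity of cardiac thin filaments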
Efflux pump inh = inhibitors of Candida antifungal efflux pumps expressed in yeast; S. cerevisiae Candida pump triplex, Nile Red efflux; inhibition, % at 10 µM; 0.44% of 330,000 active; AID 485275;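 active = plate passing quality check with inhibition over a set limit, or well fluorescence over plate mean plus 4 SD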;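 also: Nile Red retained in pooled yeast measured as flow cytometry median fluorescence; 0% = buffer negative control and 100% = Enniatin B positive control; higher means more Nile Red kept so more efflux inhibition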
UCH37 DUB inh = human UCH37 deubiquitinating enzyme inhibition | Q9Y5K5 | purified proteasome/UCH37, Ub-AMC cleavage fluorescence | inhibition, % (concentration not given with the values) | 0.33% of 330,000 active;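 active = mean inhibition over replicate wells above about 20%, limit read from the data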;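 also: 0% = compound-free wells with enzyme and 100% = wells lacking proteasome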
Target sequence (Q9Y5K5 whole entry, looked up): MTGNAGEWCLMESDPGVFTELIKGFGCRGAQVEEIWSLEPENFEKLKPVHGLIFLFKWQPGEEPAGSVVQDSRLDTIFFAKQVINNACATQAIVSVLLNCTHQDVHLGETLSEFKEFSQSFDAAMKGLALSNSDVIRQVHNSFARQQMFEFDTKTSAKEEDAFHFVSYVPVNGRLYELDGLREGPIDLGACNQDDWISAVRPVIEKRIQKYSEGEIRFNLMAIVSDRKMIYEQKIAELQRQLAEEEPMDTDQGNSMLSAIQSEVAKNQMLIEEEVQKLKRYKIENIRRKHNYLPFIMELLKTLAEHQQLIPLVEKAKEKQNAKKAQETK
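assay system = human UCH37 enzyme supplied as purified proteasome complex | amount = proteasome at 0.15 nM in the dispensed enzyme solution | schedule = 30 min compound-proteasome preincubation then 25 min substrate reaction, room temperature | measured by = fluorescence, ex 355 nm, em 460 nm | benchmarks = no-proteasome wells (full inhibition) and compound-free wells (no inhibition)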
* = called active by the depositor.

O=C(NC1CC1)c1cccc2c1C(=O)c1ccc(N3CCC(Cc4ccccc4)CC3)cc1S2(=O)=O was read as Mot1-301 SUMO -0.7, RTF Ca sens inh -148.5, ARNT TACC3 PPI -3.5, cardiac RTF act 99.0*, Efflux pump inh 0.1 and UCH37 DUB inh 1.5.
For CC1=C(C(=O)Nc2ccc(C)cc2C)C(c2ccc(Cl)cc2)n2nc(C(=O)OC(C)C)nc2N1 (stereo not drawn) the results were Mot1-301 SUMO 655.2*, RTF Ca sens inh -1.2, ARNT TACC3 PPI 1.0, cardiac RTF act -5.7, Efflux pump inh -2.5 and UCH37 DUB inh 2.1.
COc1cc(/C=C(\C#N)c2nc3ccccc3s2)ccc1OCC(=O)Nc1ccccc1 was read as Mot1-301 SUMO 113.2, RTF Ca sens inh -22.9, ARNT TACC3 PPI 2.5, cardiac RTF act 33.9* and Efflux pump inh 0.0.
C[C@@H]1CN([C@H](C)CO)C(=O)c2cccc(NC(=O)c3ccc(-c4nccs4)cc3)c2O[C@H]1CN(C)C(=O)Nc1ccccc1 was read as ARNT TACC3 PPI 18.9*.
COc1ccc(-c2cc(=O)[nH][nH]2)cc1OC was read as Mot1-301 SUMO -15.4, RTF Ca sens inh -3.8, ARNT TACC3 PPI 49.7*, cardiac RTF act -2.1, Efflux pump inh 0.0 and UCH37 DUB inh 10.7.
COc1ccc(-c2cc(C(F)F)n3ncc(C(=O)N4CCc5ccccc54)c3n2)cc1 was read as Mot1-301 SUMO -5.8, RTF Ca sens inh -5.8, ARNT TACC3 PPI 19.1, cardiac RTF act -0.4, Efflux pump inh 0.4 and UCH37 DUB inh 1.4.
`N=C1/C(=C\c2coc3ccc(O)cc3c2=O)C(=O)N=C2SC=CN12` gave Mot1-301 SUMO -5.5, RTF Ca sens inh -218.1, ARNT TACC3 PPI 25.7, cardiac RTF act 151.7*, Efflux pump inh 0.1 and UCH37 DUB inh 9.1.
`O=C(c1ccccc1)c1ccc(O)cc1O` gave Mot1-301 SUMO -13.0, RTF Ca sens inh -237.9, ARNT TACC3 PPI 22.8, cardiac RTF act 156.6*, Efflux pump inh 0.1 and UCH37 DUB inh 10.2.
`COc1ccc(OCCCN2CCCCCC2)cc1` gave Mot1-301 SUMO 13.7, RTF Ca sens inh 1.1, ARNT TACC3 PPI 46.6*, cardiac RTF act 2.9, Efflux pump inh -0.3 and UCH37 DUB inh 0.8.
For COc1ccc(Cl)cc1NC(=O)C(=O)NN=Cc1cc(C)n(-c2ccc(C)cc2)c1C the results were UCH37 DUB inh -16.2.
Screening COc1ccc(C=Nn2c(-c3n[nH]c4c3CCC4)n[nH]c2=S)c(OC)c1OC returned UCH37 DUB inh 4.3.
For Nc1ccccc1N=Cc1ccc(-c2cccc(Cl)c2)o1 the results were Mot1-301 SUMO 444.3*, RTF Ca sens inh -13.8, ARNT TACC3 PPI 5.9, cardiac RTF act 2.4, Efflux pump inh 0.3 and UCH37 DUB inh -106.8.
Screening COc1ccc(NC(=O)c2cccn(CC=C(C)C)c2=O)cc1 returned Mot1-301 SUMO 330.8*, RTF Ca sens inh -10.2, ARNT TACC3 PPI -5.4, cardiac RTF act 1.5, Efflux pump inh 0.2 and UCH37 DUB inh 4.5.
CCOC(=O)c1cnc(-n2nc(C)cc2C)nc1Oc1ccccc1F was read as Mot1-301 SUMO -5.7, Efflux pump inh 0.1 and UCH37 DUB inh 2.2.
For COc1ccc(C(=O)Nc2ccc(Cl)c(Cl)c2)c(OC)n1 the results were Mot1-301 SUMO -12.1, RTF Ca sens inh -13.2, ARNT TACC3 PPI -0.4, cardiac RTF act 8.0, Efflux pump inh 0.3 and UCH37 DUB inh 0.2.
Screening COc1cc(C(=O)NC(=S)NNC(=O)c2cnccn2)cc(OC)c1OC returned Mot1-301 SUMO -5.0, RTF Ca sens inh -2.5, ARNT TACC3 PPI 65.0*, cardiac RTF act 1.6, Efflux pump inh -0.1 and UCH37 DUB inh 9.6.
Screening Cc1ccc(Cc2c(C)c(C#N)c3[nH]c4ccccc4n3c2=O)cc1 returned Mot1-301 SUMO -7.2, RTF Ca sens inh -5.5, ARNT TACC3 PPI 2.8, cardiac RTF act 0.7, Efflux pump inh 0.0 and UCH37 DUB inh -20.5.
Screening CC1CCCC(=NNC(=O)c2ccccc2-n2cccc2)C1 (stereo not drawn) returned UCH37 DUB inh 2.3.
`O=C(Nc1ccc2c(c1)[C@@H]1C[C@H](CC(=O)N3CCc4ccccc4C3)O[C@H](CO)[C@@H]1O2)c1ccc2c(c1)OCO2` gave ARNT TACC3 PPI 47.6*.
`COc1ccc(C=NNc2ncc(Br)cn2)c(OC)c1` gave UCH37 DUB inh 4.3.
`O=C(CNC(=O)c1cccnc1)NN=Cc1cccnc1` gave UCH37 DUB inh 1.0.
Screening Oc1ccc2ccccc2c1C=Nn1cnnc1 returned UCH37 DUB inh 8.4.
Screening CN(Cc1ccccc1)CC(O)COc1ccc(CNCCc2ccncc2)cc1 (stereo not drawn) returned Mot1-301 SUMO 642.4, RTF Ca sens inh -7.9, ARNT TACC3 PPI 9.9, cardiac RTF act 1.5, Efflux pump inh -0.1 and UCH37 DUB inh 0.6.
CC(=O)NCCOc1nc(N2CCCCC2)nc(N2CCCCC2)n1 was read as Mot1-301 SUMO 9.6, RTF Ca sens inh 1.9, ARNT TACC3 PPI -1.0, cardiac RTF act -5.2, Efflux pump inh 0.0 and UCH37 DUB inh 3.0.
`N#Cc1cccc2cnccc12` gave Mot1-301 SUMO 329.1*, RTF Ca sens inh -8.4, cardiac RTF act -1.5, Efflux pump inh 0.1 and UCH37 DUB inh -0.5.
For COCCN=c1scc(-c2cccs2)n1/N=C/c1ccc(O)c(O)c1O the results were Mot1-301 SUMO -9.5, RTF Ca sens inh -7.3, ARNT TACC3 PPI 63.6*, cardiac RTF act 0.3 and Efflux pump inh -0.2.
COc1ccc(C(=O)N/N=C/c2c(C)[nH]c(=O)[nH]c2=O)cc1 was read as Mot1-301 SUMO -9.1, RTF Ca sens inh -3.4, ARNT TACC3 PPI 37.7*, cardiac RTF act -1.1 and Efflux pump inh 0.0.
Screening CCn1ccnc1CNCc1ccc(OCC(O)CN(C)Cc2ccccc2)cc1 (stereo not drawn) returned Mot1-301 SUMO 6.3, RTF Ca sens inh -5.2, ARNT TACC3 PPI 46.8*, cardiac RTF act -1.5, Efflux pump inh -0.1 and UCH37 DUB inh 3.7.
Screening O=C(NC(=S)NNC(=O)c1cnccn1)c1ccc(Cl)cc1 returned Mot1-301 SUMO -35.0, RTF Ca sens inh -2.5, ARNT TACC3 PPI 54.4*, cardiac RTF act 0.0, Efflux pump inh -0.1 and UCH37 DUB inh 3.8.
For CCN1C(=O)N(S(=O)(=O)C(F)(F)F)[C@@H](c2ccccc2)C(C(=O)OC)=C1C the results were Mot1-301 SUMO -4.7, RTF Ca sens inh -7.0, ARNT TACC3 PPI -1.8, cardiac RTF act -7.1, Efflux pump inh 0.0 and UCH37 DUB inh 1.3.
COc1cccc(-c2ccc3c(c2)[C@@H]2[C@@H](CCN2S(=O)(=O)c2cn(C)cn2)[C@@H](CO)N3)c1 was read as ARNT TACC3 PPI active.
For CN1CCN(C(c2ccc(F)cc2)c2ccc3cccnc3c2O)CC1 (stereo not drawn) the results were RTF Ca sens inh 6.8, ARNT TACC3 PPI 8.4, cardiac RTF act -6.3 and UCH37 DUB inh 0.1.
Screening Cc1ccccc1NC1=C/C(=N\S(=O)(=O)c2ccc(C(=O)O)cc2)c2ccccc2C1=O returned Mot1-301 SUMO -17.0, RTF Ca sens inh 5.6, ARNT TACC3 PPI 31.0, cardiac RTF act -5.2, Efflux pump inh -0.2 and UCH37 DUB inh 94.4*.
